Hits are enriched below; roughly 12% of the tested compounds scored in any of these assays.
Lmaj promast = inhibitors of Leishmania major promastigote growth | Leishmania major promastigotes, resazurin fluorescence viability | inhibition, % at 10 µM | 9% of 200,000 active | AID 1063; in the data active means inhibition above about 50%;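 further: promastigotes grown with compound for 44 hours at 28 °C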
b-catenin transl = beta-catenin nuclear translocation modulation. nuclear translocation activity, % at 5 µM. 0.3% of 190,000 active. HeLa beta-catenin nuclear translocation, immunofluorescence imaging. AID 1665;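 active means nuclear translocation activity above 50% at 5 µM, with a well cell count of 50 or more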;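 further: per-cell ratio of nuclear to cytoplasmic median beta-catenin stain intensity; plate controls were DMSO negative control for no effect and GSK-3 inhibitor IX positive control for full effect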
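assay system = human HeLa cells, endogenous beta-catenin | times = compound treatment 24 h, 37°C, 5% CO2 | detection = Anti-beta-catenin immunofluorescence on PFA-fixed, Triton-permeabilized cells, DAPI nuclei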
Autophagy HCS = autophagy modulation, high-content screen; 0.98% of 190,000 active; AID 463193; MEF GFP-LC3 puncta imaging; test concentration mostly 10 µM; calls only at 10 µM (by protocol);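 active means percentage of spot-positive cells more than 3 SD above its plate mean, without a fluorescence outlier flag or 80% toxicity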;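 further: spot-positive cell cutoff set from DMSO-treated cells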
MT stabilizer = microtubule stabilizers in HeLa cells; HeLa tubulin immunostaining HCS, 24 h; share of cells brighter than vehicle mean+2SD; % tubulin-high responders, % at 10 µM; 0.83% of 200,000 active; AID 2205;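 active means plate Z-score above 3 for both tubulin-high and condensed-nucleus cell shares, with cell loss under 80%, at 10 µM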;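 further: anti alpha tubulin signal scored within the nucleus-defined area of each cell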
CHOP inh = inhibitors of CHOP induction in ER stress response. CHO-K1 CHOP-promoter luciferase, tunicamycin-induced, 15-18 h. inhibition, % at 10 µM. AID 2732. 3.8% of 220,000 active;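 active means compounds that reduced the stress-induced luciferase reporter signal by more than about 70% of percent inhibition, limit read from the data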;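 further: 0% = tunicamycin plus vehicle and 100% = wells without tunicamycin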
Dynein transport = blocks dynein driven cargo transport along microtubules; 3617.4 mouse cells, GR-EGFP nuclear translocation imaging; test concentration mostly 20 µM; stimulated with dexamethasone, 1 µM; active compounds read low; 0.47% of 220,000 active; z-score, hits read low;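 active means plate z-score of nuclear minus cytoplasmic receptor signal below a set negative limit, without overly bright fluorescence or cell loss, cut at about -3.5 in these data, passing the limit was not always enough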;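 further: z-score of nuclear minus cytoplasmic ring GR-EGFP intensity difference per well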
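medium = tetracycline-free induction medium containing charcoal-stripped FBS | probe or stimulus = dexamethasone, 1.0 µM final | timing = 48 h induction, then 1 h compound, then 30 min agonist, 37 °C | detection = automated 10x imaging of fixed Hoechst-stained cells | read-out basis = nuclear versus cytoplasmic GR-EGFP signal, averaged per well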
The depositor's hits bear a star; i = inactive; . = no result shown; + = active, no number.

SMILES	Lmaj promast	b-catenin transl	Autophagy HCS	MT stabilizer	CHOP inh	Dynein transport
CC(C)NC(=O)CN(C)S(=O)(=O)c1ccc(F)cc1	-8	-4	i	2	10	-0.63
Cc1ccc(CN2C(=O)N/C(=C\c3ccc(N4CCOCC4)cc3)C2=O)cc1	-7	-2	i	8	92*	-0.44
COc1cccc(-c2cc(C(=O)Nc3c(C)nn(Cc4ccccc4C)c3C)no2)c1	52*	-4	i	4	70*	0.39
O=C(CN1CCCN(S(=O)(=O)c2ccc(Br)cc2)CC1)Nc1ccc2c(c1)OCO2	86*	8	i	6	23	0.21
Cc1ccc(CN2CCN(Cc3cccc(-n4cccn4)c3)CC2CCO)cc1 (centres undefined)	80*	1	i	5	17	-0.027
COc1ccc(-n2ncc3c(N4CCCCC4)ncnc32)cc1	8	2	i	2	89*	0.69
Cc1ccc(C(=O)c2cc([N+](=O)[O-])ccc2N2CCOCC2)cc1C	-1	10	i	20*	3	0.15
Cc1ccc(-n2nnnc2-c2ccccc2)cc1	-4	2	i	7	1	0.24
CCC(CC)C(=O)Nc1nnc(SCC(=O)NC(C)(C)C)s1	-9	1	i	3	-13	-0.59
CCOC(=O)C1=C(N)OC2=C(C(=O)CC(C)(C)C2)C1c1ccoc1 (centres undefined)	-5	0	i	4	9	-0.89
O=C(Cn1c(=O)oc2cc(S(=O)(=O)N3CCCCCC3)ccc21)NC1CCCCCCC1	-1	.	i	5	33	-0.52
CCC(C)c1ccc(-c2cc(C(=O)OCC(=O)Nc3cc(C)on3)c3ccccc3n2)cc1 (centres undefined)	-2	.	i	1	85*	-0.02
C=CCNc1nc(NCC)nc(N2CCOCC2)n1	4	-3	i	3	10	1.5
CCCCN(Cc1ccco1)C(=O)c1cc2c(=O)[nH]c3ccc(C)cc3c2s1	44	.	i	8	73*	1.3
COc1cc2nc(NC(=O)c3ccc(Cl)cc3)[nH]c(=O)c2cc1OC	60*	3	i	3	72*	1.4
Fc1ccc(-n2cc(-c3ccccc3)c3c(NN4CCOCC4)ncnc32)cc1	97*	3	i	3	9	0.13
COc1cc(CNCCO)ccc1OCC(=O)Nc1ccc(Br)cc1	100*	0	i	3	32	1.8
O=S(=O)(NCc1ccccc1)c1ccc(Br)c2nsnc12	.	0	.	.	13	-0.67
CCOc1ccccc1CNCc1ccc(C(=O)O)cc1	6	0	i	3	-11	1.4
NNc1nnnc2c1sc1nc(N3CCOCC3)c3c(c12)CCCC3	.	-1	.	.	-5	-1.1
Nc1nc(SCC(=O)NCCc2ccccc2)[nH]c(=O)c1-c1ccccc1	-4	0	i	8	3	-0.15
COc1cccc(C2C(C(=O)Nc3nc4ccccc4s3)=C(C)NC3=C2C(=O)CC(C)(C)C3)c1OC (centres undefined)	58*	2	i	8	62	0.75
COc1ccc(C2CC(=O)C3=C(C2)Nc2ncnn2C3c2ccccc2C)cc1 (centres undefined)	100*	-3	i	2	8	0.12
COc1ccc(Cl)cc1S(=O)(=O)N1CCN(c2ccc(F)cc2)CC1	77*	0	i	3	33	0.59
Cn1cnc([N+](=O)[O-])c1Sc1nc2ccccc2[nH]1	.	0	.	.	-19	-1.5
COc1ccc(NC(=O)CN2CCN(CC(=O)Nc3ccccc3F)CC2)c(OC)c1	8	0	i	7	37	0.93
Fc1ccc(Nc2nc(N/N=C/c3ccco3)nc(N3CCCCC3)n2)cc1	83*	-1	i	5	56	0.26
O=C(COC(=O)c1cc[n+]([O-])cc1)Nc1ccc([N+](=O)[O-])cc1Cl	0	-5	i	3	8	-0.35
Cc1c(C(=O)NC(=S)Nc2ccccc2N2CCCC2)cccc1[N+](=O)[O-]	87*	-1	i	3	52	-0.47
Cc1cccc(-n2cnc(C(=O)NNC(=S)Nc3ccc(Cl)cc3)c2)n1	100*	-1	i	3	17	1.7
